These results are taken from ChEMBL document CHEMBL4513216, “Probing the Open Global Health Chemical Diversity Library for Multistage-Active Starting Points for Next-Generation Antimalarials” (ACS Infect Dis, 2020).

The structures appear in SMILES notation.

This data set can be described thus: Toxicity liver stage against HepG2, at 10uM. Format: cell-based. The arrangement: test concentration 10 uM, cell line HepG2-A16-CD81EGFP. The following applies: human, HepG2-A16-CD81EGFP cells; read-out: INHIBITION
The procedure, abridged:
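Uninfected HepG2-A16-CD81EGFP cells, 3 × 10^3 per well, 1536-well, plated on prespotted compound at 10 μM final, parasite-free screening media added to match infected plates; puromycin 10 μM positive, DMSO 0.5% negative; run in parallel with 48 h PbLuc assay at 37 °C, 5% CO2; viability by CellTiter-Glo luminescence, normalized to controls.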
Consider `CCc1ncc(C(=O)N2CCn3c(CC)nnc3C2)s1`, for which the cytotoxicity at 10 µM came out at 1.03%.
Next, `Cc1cc(F)ccc1S(=O)(=O)NCc1cccc(C(=O)N2CCCC2)c1`: -1.2%; `CC(C)CC(NC(=O)c1cc(C2CC2)n[nH]1)c1ncnn1C` (stereo not given): 4.93%.
Next, `CCn1c(N)nc2cc(C(=O)N3CC(c4ccccn4)C3)cnc21`: -14.8%.
Next, `Cc1cccc2sc(NC(=O)CN3CCCC4(CC3)CNC(=O)O4)nc12` (stereo not given): -4.26%.
As to `O=C(Cc1cccs1)NS(=O)(=O)c1cccc2cnccc12`, the cytotoxicity at 10 µM was -14.6%.
Next, `Cc1cc(NC(=O)C(C)Cn2cc(Br)cn2)no1` (stereo not given): -2.04%.
Consider `CN1CCCC1c1cccc(Cc2ccccc2F)n1` (stereo not given), for which the cytotoxicity at 10 µM worked out at 7.31%.
Next, `CC(C(=O)Nc1ccnn1C(C)C)N1CCN(Cc2ccon2)CC1` (stereo not given): 0.72%; `NCCn1cc(C(=O)N2CCCCCC2c2cccc(F)c2)nn1` (stereo not given): 8.48%.
For the compound `COc1cccc(C2CCCN2C(=O)c2cc3c([nH]c2=O)CCC3)c1` (stereo not given), the cytotoxicity at 10 µM was -12%.
Under `CN1CC(=O)N(c2cccc(F)c2)CC12CCN(CCO)C2` (stereo not given) stands -82.1%.
On to `CN(C)Cc1cnc(C2CCN(C(=O)c3cccc(Cl)c3)C2)[nH]1` (stereo not given), for which the cytotoxicity at 10 µM is -3.36%.
With `CCCc1n[nH]c(C2CN(CCCS(C)(=O)=O)CCO2)n1` (stereo not given), the cytotoxicity at 10 µM was -2.38%.
As for `O=C(NCCOc1ccc2c(c1)OCO2)N1CCCC(CO)C1` (stereo not given), the cytotoxicity at 10 µM is -22.3%.
With `Cc1ccc(CNC(=O)C2CCN(C(=O)c3ccccc3)CC2)n1C`, the cytotoxicity at 10 µM came out at 1.2%.
On to `O=C(CCc1ccsc1)NCC1CCN(c2ccccc2)C1` (stereo not given), for which the cytotoxicity at 10 µM came to 21.1%.
Under `O=C(Cn1nc2c(cc1=O)CCCC2)N[C@@H](C(=O)O)c1ccccc1` stands 5.76%.
Next, `NC(=O)c1cc(C2CCCN(CCOc3cccc(F)c3)C2)n[nH]1` (stereo not given): -19.6%; `CN1CCc2ncc(CNc3cc(N(C)C)ncn3)n2CC1`: 0.749%.
Take `CCOc1ccccc1C1=CCN(C(=O)C2CCN(C)C(=O)C2)CC1` (stereo not given): the cytotoxicity at 10 µM was 2.58%.
With `Cc1ccc(-c2ccnc(NC(C)c3n[nH]c(C)n3)n2)c(C)n1` (stereo not given), the cytotoxicity at 10 µM is 2.83%.
Take `Cc1cc(NC(=O)CN2C(=O)CC(C)(C)c3ccccc32)no1`: the cytotoxicity at 10 µM was -3.29%.
For the compound `COCCN1CCOCC2(CCN(c3cnccn3)CC2)C1`, the cytotoxicity at 10 µM was -87.4%.
Next, `O=C(CCc1nc(C2CC2)no1)c1ccccc1`: -6.43%; `CN(Cc1nc(C2CC2)no1)C1CCCN(c2cccnn2)C1` (stereo not given): -6.62%; `CC(C)N1CCC(CNC(=O)CCc2cc(F)ccc2F)C1` (stereo not given): -5.38%.
As to `CN(C)c1ccc(C(=O)NCCCNc2ccc(C(F)(F)F)cn2)cc1`, the cytotoxicity at 10 µM was -7.66%.
Under `O=C(c1cn(CCN2CCCCC2)nn1)N1CCCO1` stands 5.87%; under `CCNc1nc(C)c(C(=O)N(C)Cc2nc(CC)no2)s1`, -6.02%.
Next, `O=C(COc1cccc2c1CCC2=O)NCc1ccccc1F`: -5.33%; `CCC(C)(COc1ncccc1Cl)NCC(=O)NC1CCCCC1` (stereo not given): 0.651%.
Under `Cn1cc(-c2nnc3sc(C4CCC4)nn23)cn1` stands -13%.
As for `CC(C)(C)NC(=O)c1ccn(COc2ccccc2Cl)n1`, the cytotoxicity at 10 µM was determined as 10.7%.
Under `Cc1ccc(Nc2nccc(C3CN(C(C)C)C3)n2)nc1` stands -26.2%.
Under `COCCc1noc(CN(C)C2CCCN(c3ccc(C)nn3)C2)n1` (stereo not given) stands 19.3%; under `CC(C)NC(=O)CNC(=O)c1csc(Cc2ccccc2F)n1`, -4.44%.
In the case of `CCOC(=O)C1(Cc2ccccc2-c2ccccc2OC)CCNCC1`, the cytotoxicity at 10 µM is -1.47%.
Next, `CCNC(=O)CCC(=O)NC1(c2cccc(Br)c2)CC1`: 8.64%; `CCn1ccnc1CN(C)C1CCCN(CCc2ccccc2)C1` (stereo not given): -8.63%.
